In ChEMBL document CHEMBL4706761, “Design and Implementation of Synthetic RNA Binders for the Inhibition of miR-21 Biogenesis” (ACS Med Chem Lett, 2021):

Experiments:
microRNA 21 [1] = assay: (§1) Selectivity index, ratio of Kd for 5'-FAM/3'-DAB-labeled UGUCGGGUAGCUUAUCAGACUGAUGUUGACUGUUGAAUCUCAUGGCAACACCAGUCGAUGGGCUGUCUGACA pre-miRNA-21 (unknown origin) in presence of tRNA to Kd for 5'-FAM/3'-DAB-labeled UGUCGGGUAGCUUAUCAGACUGAUGUUGACUGUUGAAUCUCAUGGCAACACCAGUCGAUGGGCUGUCUGACA pre-miRNA-21 (unknown origin); assay type: nucleic-acid assay
microRNA 21 [2] = assay: Binding affinity to 5'-FAM/3'-DAB-labeled UGUCGGGUAGCUUAUCAGACUGAUGUUGACUGUUGAAUCUCAUGGCAACACCAGUCGAUGGGCUGUCUGACA pre-miRNA-21 (unknown origin) assessed as dissociation constant incubated for overnight by fluorescence based assay; assay type: nucleic-acid assay
microRNA 21 [3] = assay: Binding affinity to 5'-FAM/3'-DAB-labeled UGUCGGGUAGCUUAUCAGACUGAUGUUGACUGUUGAAUCUCAUGGCAACACCAGUCGAUGGGCUGUCUGACA pre-miRNA-21 (unknown origin) assessed as dissociation constant incubated for overnight in presence of double stranded 15-mer 5'-CGTTTTTATTTTTGC-3' DNA by fluorescence based assay; assay type: nucleic-acid assay
microRNA 21 [4] = assay: Binding affinity to 5'-FAM/3'-DAB-labeled UGUCGGGUAGCUUAUCAGACUGAUGUUGACUGUUGAAUCUCAUGGCAACACCAGUCGAUGGGCUGUCUGACA pre-miRNA-21 (unknown origin) assessed as dissociation constant incubated for overnight in presence of Saccharomyces cerevisiae tRNA by fluorescence based assay; assay type: nucleic-acid assay
microRNA 21 [5] = assay: as §1, with “double stranded 15-mer 5'-CGTTTTTATTTTTGC-3' DNA” for “tRNA”; assay type: nucleic-acid assay
microRNA 21 [6] = assay: Inhibition of 5'-FAM/3'-DAB-labeled UGUCGGGUAGCUUAUCAGACUGAUGUUGACUGUUGAAUCUCAUGGCAACACCAGUCGAUGGGCUGUCUGACA pre-miRNA-21 (unknown origin) biogenesis incubated for 30 mins in presence of human recombinant dicer by FRET based assay; assay type: nucleic-acid assay
Procedure, shortened: (§2)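 FRET cleavage assay on a 72-mer pre-miR-21 carrying 5′-fluorescein and 3′-dabcyl. Substrate is processed by recombinant Dicer, E. coli RNase III or MCF7 cell lysate across a range of ligand concentrations. Cleavage raises fluorescence. IC50 from duplicates over three independent experiments.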

microRNA 21 [7] = assay: Binding affinity to 5'-FAM/3'-DAB-labeled UGUCGGGUAGCUUAUCAGACUGAUGUUGACUGUUGAAUCUCAUGGCAACACCAGUCGAUGGGCUGUCUGACA pre-miRNA-21 (unknown origin) assessed as pre-miRNA-21-compound complex formation by measuring Gibbs free energy; assay type: nucleic-acid assay
Procedure, shortened: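 ΔG°T obtained from the fluorescence binding assay on 5′-FAM-pre-miR-21, run at several temperatures (278–308 K). Enthalpic (ΔH°) and entropic (−TΔS°) contributions are derived from these values.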

microRNA 21 [8] = assay: Inhibition of 5'-FAM/3'-DAB-labeled UGUCGGGUAGCUUAUCAGACUGAUGUUGACUGUUGAAUCUCAUGGCAACACCAGUCGAUGGGCUGUCUGACA pre-miRNA-21 (unknown origin) biogenesis preincubated for 30 mins followed by MCF7 cell lysate addition and measured after 1 hr by fluorescence based assay; procedure, shortened: as §2
microRNA 21 [9] = assay: Inhibition of 5'-FAM/3'-DAB-labeled UGUCGGGUAGCUUAUCAGACUGAUGUUGACUGUUGAAUCUCAUGGCAACACCAGUCGAUGGGCUGUCUGACA pre-miRNA-21 (unknown origin) biogenesis preincubated for 30 mins followed by Escherichia coli RNase III addition and measured after 1 hr by fluorescence based assay; assay type: nucleic-acid assay; procedure, shortened: as §2

Ratio (microRNA 21 [1]) | Kd (microRNA 21 [2]) | Kd (microRNA 21 [3]) | Kd (microRNA 21 [4]) | Ratio (microRNA 21 [5]) | IC50 (microRNA 21 [6]) | deltaG (microRNA 21 [7]) | IC50 (microRNA 21 [8]) | IC50 (microRNA 21 [9]) | Structure (SMILES)
1.1 | 133 nM | 187 nM | 151 nM | 1.4 |  |  |  |  | CC(=O)Nc1nc(-c2cccc(NC(=O)CCC(=O)N[C@@H](Cc3cn(C[C@H]4O[C@@H](O[C@@H]5[C@@H](O)[C@H](N)C[C@H](N)[C@H]5O[C@H]5O[C@H](CN)[C@@H](O)[C@H](O)[C@H]5N)[C@H](O)[C@@H]4O[C@H]4O[C@@H](CN)[C@@H](O)[C@H](O)[C@H]4N)nn3)C(=O)N[C@@H](C)C(N)=O)c2)cs1
1 | 50.7 nM | 95.7 nM | 51 nM | 1.9 | < 5000 nM | -9.92 kcal/mol |  |  | CC(=O)Nc1nc(-c2cccc(NC(=O)CCC(=O)N[C@@H](Cc3cn(C[C@H]4O[C@@H](O[C@@H]5[C@@H](O)[C@H](N)C[C@H](N)[C@H]5O[C@H]5O[C@H](CN)[C@@H](O)[C@H](O)[C@H]5N)[C@H](O)[C@@H]4O[C@H]4O[C@@H](CN)[C@@H](O)[C@H](O)[C@H]4N)nn3)C(=O)N[C@@H](CCCCN)C(N)=O)c2)cs1
1.3 | 128 nM | 261 nM | 170 nM | 2 | < 5000 nM |  |  |  | Cc1ccc(C(=O)Nc2nc(-c3cccc(NC(=O)CCC(=O)N[C@@H](Cc4cn(C[C@H]5O[C@@H](O[C@@H]6[C@@H](O)[C@H](N)C[C@H](N)[C@H]6O[C@H]6O[C@H](CN)[C@@H](O)[C@H](O)[C@H]6N)[C@H](O)[C@@H]5O[C@H]5O[C@@H](CN)[C@@H](O)[C@H](O)[C@H]5N)nn4)C(=O)N[C@@H](C)C(N)=O)c3)cs2)cc1
1.2 | 348 nM | 877 nM | 405 nM | 2.5 |  |  |  |  | Cc1ccc(C(=O)Nc2nc(-c3cccc(NC(=O)CCC(=O)N[C@@H](Cc4cn(C[C@H]5O[C@@H](O[C@@H]6[C@@H](O)[C@H](N)C[C@H](N)[C@H]6O[C@H]6O[C@H](CN)[C@@H](O)[C@H](O)[C@H]6N)[C@H](O)[C@@H]5O[C@H]5O[C@@H](CN)[C@@H](O)[C@H](O)[C@H]5N)nn4)C(=O)N[C@@H](CCCCN)C(N)=O)c3)cs2)cc1
1 | 162 nM | 274 nM | 168 nM | 1.7 | < 5000 nM |  |  |  | Cc1ccc(C(=O)Nc2nc(-c3cccc(NC(=O)CCC(=O)N[C@@H](Cc4cn(C[C@H]5O[C@@H](O[C@@H]6[C@@H](O)[C@H](N)C[C@H](N)[C@H]6O[C@H]6O[C@H](CN)[C@@H](O)[C@H](O)[C@H]6N)[C@H](O)[C@@H]5O[C@H]5O[C@@H](CN)[C@@H](O)[C@H](O)[C@H]5N)nn4)C(=O)N[C@@H](Cc4c[nH]cn4)C(N)=O)c3)cs2)cc1
1 | 128 nM | 171 nM | 134 nM | 1.3 | < 5000 nM |  | 3100 nM | 1260 nM | NC[C@@H]1O[C@H](O[C@H]2[C@@H](O)[C@H](O[C@@H]3[C@@H](O)[C@H](N)C[C@H](N)[C@H]3O[C@H]3O[C@H](CN)[C@@H](O)[C@H](O)[C@H]3N)O[C@@H]2Cn2cc(CCC(=O)Nc3cccc(-c4csc(NC(=O)[C@@H](N)Cc5c[nH]cn5)n4)c3)nn2)[C@H](N)[C@@H](O)[C@@H]1O
1 | 50.3 nM | 80.9 nM | 50.4 nM | 1.6 | < 5000 nM | -9.92 kcal/mol |  |  | CC(=O)Nc1nc(-c2cccc(NC(=O)CCC(=O)N[C@@H](Cc3cn(C[C@H]4O[C@@H](O[C@@H]5[C@@H](O)[C@H](N)C[C@H](N)[C@H]5O[C@H]5O[C@H](CN)[C@@H](O)[C@H](O)[C@H]5N)[C@H](O)[C@@H]4O[C@H]4O[C@@H](CN)[C@@H](O)[C@H](O)[C@H]4N)nn3)C(=O)N[C@@H](Cc3c[nH]cn3)C(N)=O)c2)cs1
1 | 1390 nM | 1950 nM | 1420 nM | 1.4 |  |  |  |  | NC[C@@H]1O[C@H](O[C@H]2[C@@H](O)[C@H](O[C@@H]3[C@@H](O)[C@H](N)C[C@H](N)[C@H]3O[C@H]3O[C@H](CN)[C@@H](O)[C@H](O)[C@H]3N)O[C@@H]2CO)[C@H](N)[C@@H](O)[C@@H]1O [FRAMYCETIN]
1.3 | 641 nM | 1460 nM | 807 nM | 2.3 |  |  |  |  | C[C@H](NC(=O)[C@H](Cc1cn(C[C@H]2O[C@@H](O[C@@H]3[C@@H](O)[C@H](N)C[C@H](N)[C@H]3O[C@H]3O[C@H](CN)[C@@H](O)[C@H](O)[C@H]3N)[C@H](O)[C@@H]2O[C@H]2O[C@@H](CN)[C@@H](O)[C@H](O)[C@H]2N)nn1)NC(=O)CCC(=O)NCCn1ccc(=O)[nH]c1=O)C(N)=O
